Test results taken from ChEMBL document CHEMBL2010652, “Synthesis and evaluation of analogues of estrone-3-O-sulfamate as potent steroid sulfatase inhibitors” (Bioorg Med Chem, 2012).

Experiments:
[1] = molecular target: T1, Steryl-sulfatase (Homo sapiens, UniProt P08842); test: Inhibition of steroid sulfatase in human MCF7 cells using [3H]E1S as substrate after 20 hrs by scintillation spectrometry; format: cell-based
T1 sequence (P08842 whole entry): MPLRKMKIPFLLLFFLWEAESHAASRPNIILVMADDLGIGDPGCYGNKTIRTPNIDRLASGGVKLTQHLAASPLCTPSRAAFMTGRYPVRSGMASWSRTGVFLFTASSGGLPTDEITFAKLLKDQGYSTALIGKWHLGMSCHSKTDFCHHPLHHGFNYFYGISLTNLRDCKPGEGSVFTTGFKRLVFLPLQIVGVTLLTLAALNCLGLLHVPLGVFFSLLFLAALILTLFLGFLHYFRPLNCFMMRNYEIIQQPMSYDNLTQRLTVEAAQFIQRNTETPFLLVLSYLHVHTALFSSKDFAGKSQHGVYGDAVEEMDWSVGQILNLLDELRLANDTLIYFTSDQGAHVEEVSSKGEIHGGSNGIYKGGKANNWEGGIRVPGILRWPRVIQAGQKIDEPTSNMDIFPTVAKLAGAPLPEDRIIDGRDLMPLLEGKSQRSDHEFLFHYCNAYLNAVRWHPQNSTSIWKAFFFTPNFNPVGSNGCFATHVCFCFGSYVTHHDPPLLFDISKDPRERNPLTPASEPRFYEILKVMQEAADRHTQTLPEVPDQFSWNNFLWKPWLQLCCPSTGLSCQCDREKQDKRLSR
Method in brief: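 Intact MCF-7 monolayers incubated 20 h at 37 °C with [3H]E1S (5 pmol, 7 × 10^5 dpm) in serum-free minimal essential medium, with or without inhibitor (0.1–10 range). Estrone product separated from E1S by toluene partition; [14C]estrone corrected procedural losses. 3H/14C counted by scintillation; E1S hydrolysed calculated from 3H counts and substrate specific activity; IC50 derived.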

[2] = molecular target: T1, Steryl-sulfatase
[3] = molecular target: T2, Steryl-sulfatase (Homo sapiens) (UniProt P08842); test: Inhibition of steroid sulfatase in human MCF7 cells using [3H]E1S as substrate at 10 uM after 20 hrs by scintillation spectrometry; format: cell-based
T2 sequence (whole entry): T1 sequence (P08842 whole entry)
Method in brief: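 Intact MCF-7 monolayers exposed to inhibitor with [3H]E1S (5 pmol, 60 Ci/mmol) in serum-free minimal essential medium, 20 h at 37 °C. Product estrone split from E1S by toluene partition, with [14C]estrone as recovery marker. 3H and 14C counted by scintillation. E1S hydrolysed calculated from 3H counts, corrected for volumes and 14C recovery, and from substrate specific activity.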

[4] = molecular target: T2, Steryl-sulfatase (Homo sapiens); settings: MCF7, 0.01 uM
[5] = test system: Rattus norvegicus; test: Inhibition of steroid sulfatase in rat liver at 10 mg/kg, po; format: functional
[6] = test system: Rattus norvegicus; test: Inhibition of steroid sulfatase in rat liver at 10 mg/kg, sc; format: functional; settings: route subcutaneous
[7] = test system: Rattus norvegicus; test: Inhibition of steroid sulfatase in rat liver at 10 mg/kg, po administered as single dose measured up to 7 days; format: functional; settings: 168 h
[8] = test system: Rattus norvegicus; test: Inhibition of steroid sulfatase in rat liver at 10 mg/kg, sc administered as single dose measured up to 7 days; format: functional; settings: 168 h, route subcutaneous

IC50 [2] [nM] | Compound | IC50 [1] [nM] | other results
2500 | C=CCc1cc2c(cc1OS(N)(=O)=O)CC[C@@H]1[C@@H]2CC[C@]2(C)C(=O)CC[C@@H]12 | 37 | 
2900 | CCCc1cc2c(cc1OS(N)(=O)=O)CC[C@@H]1[C@@H]2CC[C@]2(C)C(=O)CC[C@@H]12 | 236 | 
1200 | C[C@]12CC[C@@H]3c4ccc(OS(N)(=O)=O)c(Br)c4CC[C@H]3[C@@H]1CCC2=O | 42 | 
> 10000 | C=CCc1cc2c(c(CC=C)c1OS(N)(=O)=O)CC[C@@H]1[C@@H]2CC[C@]2(C)C(=O)CC[C@@H]12 |  | inhibition [3]: < 10%
 | C[C@]12CC[C@@H]3c4cc(Br)c(OS(N)(=O)=O)cc4CC[C@H]3[C@@H]1CCC2=O | 0.11 | 
> 10000 | CCCc1cc2c(c(CCC)c1OS(N)(=O)=O)CC[C@@H]1[C@@H]2CC[C@]2(C)C(=O)CC[C@@H]12 |  | inhibition [3]: < 10%
 | C[C@]12CC[C@@H]3c4cc(I)c(OS(N)(=O)=O)cc4CC[C@H]3[C@@H]1CCC2=O | 0.81 | 
> 10000 | CCCc1c(OS(N)(=O)=O)ccc2c1CC[C@@H]1[C@@H]2CC[C@]2(C)C(=O)CC[C@@H]12 |  | inhibition [3]: < 10%
> 10000 | Cc1cc2c(cc1OS(N)(=O)=O)CC[C@@H]1[C@@H]2CC[C@]2(C)C(=O)CC[C@@H]12 |  | 
0.1 | C[C@]12CC[C@@H]3c4cc(C(F)F)c(OS(N)(=O)=O)cc4CC[C@H]3[C@@H]1CCC2=O |  | 
5.2 | C[C@]12CC[C@@H]3c4cc(C#N)c(OS(N)(=O)=O)cc4CC[C@H]3[C@@H]1CCC2=O | 1.2 | 
> 10000 | CN1c2cc3c(cc2OS1(=O)=O)CC[C@@H]1[C@@H]3CC[C@]2(C)C(=O)CC[C@@H]12 |  | 

Compound | IC50 [2] [nM] | IC50 [1] [nM] | other results
C[C@]12CC[C@@H]3c4cc5c(cc4CC[C@H]3[C@@H]1CCC2=O)OS(=O)(=O)N5 | > 10000 |  | 
C[C@]12CC[C@@H]3c4cc(Cl)c(OS(N)(=O)=O)cc4CC[C@H]3[C@@H]1CCC2=O | 3.4 | 0.44 | 
C[C@]12CC[C@@H]3c4cc(F)c(OS(N)(=O)=O)cc4CC[C@H]3[C@@H]1CCC2=O | 5.6 | 0.62 | 
C[C@]12CC[C@@H]3c4cc([N+](=O)[O-])c(OS(N)(=O)=O)cc4CC[C@H]3[C@@H]1CCC2=O | 70 | 8.3 | 
C[C@@]12CCC[C@H]1[C@@H]1CCc3cc(OS(N)(=O)=O)ccc3[C@H]1CC2 | 199 |  | inhibition [4]: 97%
C[C@]12CC[C@@H]3c4ccc5c(c4CC[C@H]3[C@@H]1CCC2=O)NS(=O)(=O)O5 | > 10000 |  | 
CCc1cc2c(cc1OS(N)(=O)=O)CC[C@@H]1[C@@H]2CC[C@]2(C)C(=O)CC[C@@H]12 | 820 |  | 
C[C@]12CC[C@@H]3c4ccc(OS(N)(=O)=O)cc4CC[C@H]3[C@@H]1CCC2=O [EMATE] | 18 | 0.83 | inhibition in vivo at 10 mg/kg [5]: 99%; inhibition in vivo at 10 mg/kg [6]: 99%; inhibition in vivo at 10 mg/kg [7]: > 95%; inhibition in vivo at 10 mg/kg [8]: > 95%
C[C@]12CC[C@@H]3c4ccc(OS(N)(=O)=O)c([N+](=O)[O-])c4CC[C@H]3[C@@H]1CCC2=O | 0.8 | 0.01 | 
